Results from ChEMBL document CHEMBL1143019, “Hybrid molecules of estrone: new compounds with potential antibacterial, antifungal, and antiproliferative activities” (2007).
Converted amounts (≈) assume the structure as drawn.

How the values were obtained:
Pichia kudriavzevii [1] = assay: Antifungal activity against Candida krusei E28 after 48 hrs; format: functional
Method in brief: (§1)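 Modified NCCLS M27-A broth microdilution with clinical isolates subcultured on Sabouraud dextrose agar. Suspensions diluted 1:50 in RPMI 1640 to give a final inoculum of 0.5–2.5×10³ CFU/mL for yeasts or 0.5–5×10⁴ CFU/mL for molds. The RPMI had L-glutamine, no bicarbonate, and 0.165 M MOPS to pH 7.0. Twofold dilutions from 250 to 0.49. Plates held at 35 °C, humid, without agitation. MIC is the lowest concentration giving ≥80% inhibition versus drug-free control, read at 24 and 48 h.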

Lichtheimia corymbifera [2] = assay: Antifungal activity against Absidia corymbifera 272 after 48 hrs; format: functional; method in brief: as §1
Candida albicans [3] = assay: Antifungal activity against Candida albicans ATCC 44859 after 48 hrs; format: functional; settings: ATCC 44859, 48 h; method in brief: as §1
Nakaseomyces glabratus [4] = assay: Antifungal activity against Candida glabrata 20/I after 24 hrs; format: functional; method in brief: as §1
Lichtheimia corymbifera [5] = assay: Antifungal activity against Absidia corymbifera 272 after 24 hrs; format: functional; method in brief: as §1
Aspergillus fumigatus [6] = assay: Antifungal activity against Aspergillus fumigatus 231 after 48 hrs; format: functional; method in brief: as §1
Candida tropicalis [7] = assay: Antifungal activity against Candida tropicalis 156 after 24 hrs; format: functional; method in brief: as §1
Pichia kudriavzevii [8] = assay: Antifungal activity against Candida krusei E28 after 24 hrs; format: functional; method in brief: as §1
Candida tropicalis [9] = assay: Antifungal activity against Candida tropicalis 156 after 48 hrs; format: functional; method in brief: as §1
Candida albicans [10] = assay: Antifungal activity against Candida albicans ATCC 44859 after 24 hrs; format: functional; settings: ATCC 44859, 24 h; method in brief: as §1
Trichosporon beigelii [11] = assay: Antifungal activity against Trichosporon beigelii 1188 after 24 hrs; format: functional; method in brief: as §1
Nakaseomyces glabratus [12] = assay: Antifungal activity against Candida glabrata 20/I after 48 hrs; format: functional; method in brief: as §1
Trichosporon beigelii [13] = assay: Antifungal activity against Trichosporon beigelii 1188 after 48 hrs; format: functional; method in brief: as §1
Aspergillus fumigatus [14] = assay: Antifungal activity against Aspergillus fumigatus 231 after 24 hrs; format: functional; method in brief: as §1
K562 = assay: Antiproliferative activity against human K562 cells after 72 hrs; format: functional; settings: K562, 72 h
Method in brief: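 About 10,000 suspension cells per well in RPMI 1640 with 10% heat-inactivated FBS and penicillin/streptomycin, without HEPES. Exposed to 10 concentrations for 72 h at 37 °C in humidified 5% CO₂. Wells diluted 1:50 in CASYTON and counted electronically, each result the mean of three successive counts. GI50 is where the concentration–response curve crosses 50% of control cell count.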

[15] = test system: Mycobacterium tuberculosis; assay: Antimicrobial activity against Mycobacterium tuberculosis My 331/88 after 21 days; format: functional; settings: 504 h
Mycobacterium kansasii [16] = assay: Antimicrobial activity against Mycobacterium kansasii My 235/80 after 14 days; format: functional; settings: 336 h
Method in brief: (§2)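 Run in Šula semisynthetic liquid medium containing bovine serum. Compounds added as DMSO solutions at final concentrations of […]. Each strain was also inoculated onto Löwenstein–Jensen medium to control inoculum sterility and growth.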

[17] = test system: Mycobacterium tuberculosis; assay: Antimicrobial activity against Mycobacterium tuberculosis My 331/88 after 14 days; format: functional; settings: 336 h
L929 = assay: Antiproliferative activity against mouse L929 cells after 72 hrs; format: functional; settings: L929, 72 h
Method in brief: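 About 10,000 adherent cells per well in RPMI 1640 with 10% heat-inactivated FBS and penicillin/streptomycin, without HEPES. Exposed to 10 concentrations for 72 h at 37 °C in humidified 5% CO₂. Monolayers fixed with glutaraldehyde, stained 15 min with 0.05% methylene blue, and eluted with 0.33 N HCl; OD read at 630 nm. GI50 derived from dose–response curves relative to control.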

Mycobacterium kansasii [18] = assay: Antimicrobial activity against Mycobacterium kansasii My 235/80 after 21 days; format: functional; settings: 504 h; method in brief: as §2
Mycobacterium kansasii [19] = assay: Antimicrobial activity against Mycobacterium kansasii My 6509/96 after 14 days; format: functional; settings: 336 h; method in brief: as §2
Mycobacterium kansasii [20] = assay: Antimicrobial activity against Mycobacterium kansasii My 6509/96 after 7 days; format: functional; settings: 168 h; method in brief: as §2
Mycobacterium avium [21] = assay: Antimicrobial activity against Mycobacterium avium My 330/88 after 21 days; format: functional; settings: 504 h
Mycobacterium avium [22] = assay: Antimicrobial activity against Mycobacterium avium My 330/88 after 14 days; format: functional; settings: 336 h
HeLa = assay: Cytotoxicity against human HeLa cells after 72 hrs; format: functional; settings: for CC50: Homo sapiens, HeLa, 72 h
Method in brief: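 About 10,000 cells per well in RPMI 1640 were preincubated 48 h without compound. The 10 test concentrations were then applied onto the monolayers and incubated 72 h at 37 °C in humidified 5% CO₂. Monolayers fixed with glutaraldehyde, stained with 0.05% methylene blue, and eluted with 0.33 N HCl; optical density measured at 630 nm.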

Mycobacterium kansasii [23] = assay: Antimicrobial activity against Mycobacterium kansasii My 235/80 after 7 days; format: functional; settings: 168 h; method in brief: as §2
Mycobacterium kansasii [24] = assay: Antimicrobial activity against Mycobacterium kansasii My 6509/96 after 21 days; format: functional; settings: 504 h; method in brief: as §2
Trichophyton benhamiae [25] = assay: Antifungal activity against Trichophyton mentagrophytes 445 after 120 hrs; format: functional, Arthroderma benhamiae
Method in brief: (§3)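 Same modified M27-A microdilution with the mold inoculum of 0.5–5×10⁴ CFU/mL. Medium was RPMI 1640 with L-glutamine, no bicarbonate, and 0.165 M MOPS at pH 7.0. Twofold dilutions from 250 to 0.49. Incubated at 35 °C in a humid atmosphere.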

Trichophyton benhamiae [26] = assay: Antifungal activity against Trichophyton mentagrophytes 445 after 72 hrs; format: functional, Arthroderma benhamiae; method in brief: as §3

Compound	MIC (Pichia kudriavzevii [1]) [µM]	MIC (Lichtheimia corymbifera [2]) [µM]	MIC (Candida albicans [3]) [µM]	MIC (Nakaseomyces glabratus [4]) [µM]	MIC (Lichtheimia corymbifera [5]) [µM]	MIC (Aspergillus fumigatus [6]) [µM]	GI50 (K562) [µg/mL]	MIC [15] [µM]	MIC (Mycobacterium kansasii [16]) [µM]	MIC [17] [µM]	GI50 (L929) [µg/mL]	MIC (Mycobacterium kansasii [18]) [µM]	MIC (Mycobacterium kansasii [19]) [µM]	MIC (Mycobacterium kansasii [20]) [µM]	MIC (Mycobacterium avium [21]) [µM]	MIC (Mycobacterium avium [22]) [µM]	CC10 (HeLa) [µg/mL]	CC50 (HeLa) [µg/mL]	MIC (Mycobacterium kansasii [23]) [µM]	MIC (Mycobacterium kansasii [24]) [µM]	also measured
C[C@@H]1[C@H](O)[C@@H](C)/C=C/C=C/C=C/C=C/C=C/C=C/C=C/[C@H](O[C@@H]2O[C@H](C)[C@@H](O)[C@H](N)[C@@H]2O)C[C@@H]2O[C@](O)(C[C@@H](O)C[C@@H](O)[C@H](O)CC[C@@H](O)C[C@@H](O)CC(=O)O[C@H]1C)C[C@H](O)[C@H]2C(=O)O [AMPHOTERICIN B]	0.14 (≈ 0.129 µg/mL)	2.16 (≈ 2 µg/mL)	0.07 (≈ 0.0647 µg/mL)	0.04 (≈ 0.037 µg/mL)	1.08 (≈ 0.998 µg/mL)	0.27 (≈ 0.25 µg/mL)	–	–	–	–	–	–	–	–	–	–	–	–	–	–	MIC (Candida tropicalis [7]): 0.07 µM (≈ 0.0647 µg/mL); MIC (Pichia kudriavzevii [8]): 0.14 µM (≈ 0.129 µg/mL); MIC (Candida tropicalis [9]): 0.07 µM (≈ 0.0647 µg/mL); MIC (Candida albicans [10]): 0.02 µM (≈ 0.0185 µg/mL); MIC (Trichosporon beigelii [11]): 1.08 µM (≈ 0.998 µg/mL); MIC (Nakaseomyces glabratus [12]): 0.14 µM (≈ 0.129 µg/mL); MIC (Trichosporon beigelii [13]): 2.16 µM (≈ 2 µg/mL); MIC (Aspergillus fumigatus [14]): 0.27 µM (≈ 0.25 µg/mL)
Sc1nnnn1-c1ccc(Cl)c(Cl)c1	–	–	–	–	–	–	31 (≈ 125 µM)	250 (≈ 61.8 µg/mL)	500 (≈ 124 µg/mL)	250 (≈ 61.8 µg/mL)	33.4 (≈ 135 µM)	500 (≈ 124 µg/mL)	500 (≈ 124 µg/mL)	250 (≈ 61.8 µg/mL)	> 500	> 250	18.1 (≈ 73.2 µM)	33.3 (≈ 135 µM)	500 (≈ 124 µg/mL)	500 (≈ 124 µg/mL)	–
Sc1nnnn1-c1ccc(Cl)cc1	–	–	–	–	–	–	42.6 (≈ 200 µM)	> 500	> 500	500 (≈ 106 µg/mL)	> 50	> 500	500 (≈ 106 µg/mL)	250 (≈ 53.2 µg/mL)	> 500	> 500	26.4 (≈ 124 µM)	48.9 (≈ 230 µM)	500 (≈ 106 µg/mL)	> 500	–
Cc1ccc(-n2nnnc2SCCCCCCCOc2ccc3c(c2)CC[C@@H]2[C@@H]3CC[C@]3(C)C(=O)CC[C@@H]23)cc1	> 250	> 250	> 250	> 250	> 250	> 250	> 50	> 500	> 500	500 (≈ 279 µg/mL)	> 50	> 500	–	–	–	> 500	28.7 (≈ 51.4 µM)	> 50	–	–	MIC (Trichophyton benhamiae [25]): > 250 µM; MIC (Candida tropicalis [7]): > 250 µM; MIC (Pichia kudriavzevii [8]): > 250 µM; MIC (Candida tropicalis [9]): > 250 µM; MIC (Candida albicans [10]): > 250 µM; MIC (Trichosporon beigelii [11]): > 250 µM; MIC (Nakaseomyces glabratus [12]): > 250 µM; MIC (Trichosporon beigelii [13]): > 250 µM; MIC (Aspergillus fumigatus [14]): 250 µM (≈ 140 µg/mL); MIC (Trichophyton benhamiae [26]): > 250 µM
NNC(=O)c1ccncc1 [ISONIAZID]	–	–	–	–	–	–	–	1 (≈ 0.137 µg/mL)	> 250	0.5 (≈ 0.0686 µg/mL)	–	> 250	4 (≈ 0.549 µg/mL)	4 (≈ 0.549 µg/mL)	> 250	> 250	–	–	> 250	8 (≈ 1.1 µg/mL)	–
Sc1nnnn1-c1ccccc1	–	–	–	–	–	–	> 50	> 500	> 500	> 500	> 50	> 500	> 500	> 500	> 500	> 500	40 (≈ 224 µM)	> 50	> 500	> 500	–
Clc1ccc(-n2nnnc2SCc2ccccc2)cc1	> 250	> 250	> 250	> 250	> 250	62.5 (≈ 18.9 µg/mL)	> 50	–	32 (≈ 9.69 µg/mL)	16 (≈ 4.84 µg/mL)	16.7 (≈ 55.2 µM)	–	16 (≈ 4.84 µg/mL)	16 (≈ 4.84 µg/mL)	–	62.5 (≈ 18.9 µg/mL)	5 (≈ 16.5 µM)	50 (≈ 165 µM)	16 (≈ 4.84 µg/mL)	–	MIC (Trichophyton benhamiae [25]): 62.5 µM (≈ 18.9 µg/mL); MIC (Candida tropicalis [7]): > 250 µM; MIC (Pichia kudriavzevii [8]): > 250 µM; MIC (Candida tropicalis [9]): > 250 µM; MIC (Candida albicans [10]): > 250 µM; MIC (Trichosporon beigelii [11]): > 250 µM; MIC (Nakaseomyces glabratus [12]): > 250 µM; MIC (Trichosporon beigelii [13]): > 250 µM; MIC (Aspergillus fumigatus [14]): 62.5 µM (≈ 18.9 µg/mL); MIC (Trichophyton benhamiae [26]): 31.3 µM (≈ 9.48 µg/mL)
